From ChEMBL document CHEMBL3244187, “Structure--activity relationships in cephalosporins prepared from penicillins. 2. Analogues of cephalexin substituted in the 3-methyl group” (J Med Chem, 1977)
In brackets after ≈: the same amount, converted by molar mass.

Columns and labels:
[1] = test system: Staphylococcus aureus; experiment: Antibacterial activity against beta-lactamase producing benzylpenicillin-resistant Staphylococcus aureus Russell after 18 hrs by serial dilution method; format: functional
In short: (§1)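 MICs by serial dilution on nutrient agar. Inoculum 0.001 mL of undiluted overnight broth culture. Plates incubated 18 h at 37 °C before reading. The S. aureus Russell strain produces β-lactamase and resists benzylpenicillin.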

[2] = test system: Shigella sonnei; experiment: Antibacterial activity against Shigella sonnei after 18 hrs by serial dilution method; format: functional
In short: (§2)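 MICs by serial dilution on nutrient agar. Inoculum 0.001 mL of undiluted overnight broth culture. Plates incubated at 37 °C for 18 h before reading.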

[3] = Drug level in mouse blood at 50 mg/kg, sc after 2 hrs by microbiological assay; format: ADME, organism-based; set-up: dose 50 mg/kg, route subcutaneous; details: read-out: Drug uptake
In short: (§3)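 Mice given a single 50 mg/kg dose by the route in the line. Groups of five killed at each time point and blood taken from the cut axilla, heparinized and stored at 4 °C. Blood assayed the same day by large-plate microbiological assay with Sarcina lutea NCTC 8340, overnight at 30 °C. Standards made in mouse blood, with pH 7.2 phosphate-buffered saline as diluent.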

[4] = test system: Escherichia coli; experiment: Antibacterial activity against Escherichia coli after 18 hrs by serial dilution method; format: functional; in short: as §2
[5] = Drug level in mouse blood at 50 mg/kg, po after 2 hrs by microbiological assay; format: ADME, organism-based; set-up: dose 50 mg/kg, route oral; details: read-out: Drug uptake; in short: as §3
[6] = Drug level in mouse blood at 50 mg/kg, sc after 4 hrs by microbiological assay; format: ADME, organism-based; set-up: dose 50 mg/kg, route subcutaneous; details: read-out: Drug uptake; in short: as §3
[7] = Drug level in mouse blood at 50 mg/kg, po after 10 mins by microbiological assay; format: ADME, organism-based; set-up: dose 50 mg/kg, route oral; details: read-out: Drug uptake; in short: as §3
[8] = test system: Proteus mirabilis; experiment: Antibacterial activity against Proteus mirabilis after 18 hrs by serial dilution method; format: functional; in short: as §2
[9] = Drug level in mouse blood at 50 mg/kg, po after 4 hrs by microbiological assay; format: ADME, organism-based; set-up: dose 50 mg/kg, route oral; details: read-out: Drug uptake; in short: as §3
[10] = Drug level in mouse blood at 50 mg/kg, sc after 1 hr by microbiological assay; format: ADME, organism-based; set-up: dose 50 mg/kg, route subcutaneous; details: read-out: Drug uptake; in short: as §3
[11] = Drug level in mouse blood at 50 mg/kg, po after 1 hr by microbiological assay; format: ADME, organism-based; set-up: dose 50 mg/kg, route oral; details: read-out: Drug uptake; in short: as §3
[12] = test system: Salmonella typhi; experiment: Antibacterial activity against Salmonella typhi after 18 hrs by serial dilution method; format: functional, Salmonella enterica subsp. enterica serovar Typhi; details: Salmonella enterica; in short: as §1
[13] = Drug level in mouse blood at 50 mg/kg, po after 30 mins by microbiological assay; format: ADME, organism-based; set-up: dose 50 mg/kg, route oral; details: read-out: Drug uptake; in short: as §3
[14] = test system: Klebsiella aerogenes; experiment: Antibacterial activity against Klebsiella aerogenes after 18 hrs by serial dilution method; format: functional; in short: as §2
[15] = Drug level in mouse blood at 50 mg/kg, sc after 10 mins by microbiological assay; format: ADME, organism-based; set-up: dose 50 mg/kg, route subcutaneous; details: read-out: Drug uptake; in short: as §3
[16] = Drug level in mouse blood at 50 mg/kg, sc after 20 mins by microbiological assay; format: ADME, organism-based; set-up: dose 50 mg/kg, route subcutaneous; details: read-out: Drug uptake; in short: as §3
[17] = Drug level in mouse blood at 50 mg/kg, po after 20 mins by microbiological assay; format: ADME, organism-based; set-up: dose 50 mg/kg, route oral; details: read-out: Drug uptake; in short: as §3
[18] = test system: Staphylococcus aureus; experiment: Antibacterial activity against Staphylococcus aureus Oxford after 18 hrs by serial dilution method; format: functional; in short: as §2
[19] = Drug level in mouse blood at 50 mg/kg, sc after 30 mins by microbiological assay; format: ADME, organism-based; set-up: dose 50 mg/kg, route subcutaneous; details: read-out: Drug uptake; in short: as §3
[20] = Drug level in mouse blood at 50 mg/kg, iv after 4 hrs by microbiological assay; format: ADME, organism-based; set-up: dose 50 mg/kg, route intravenous; details: read-out: Drug uptake; in short: as §3
[21] = Drug level in mouse blood at 50 mg/kg, iv after 20 mins by microbiological assay; format: ADME, organism-based; set-up: dose 50 mg/kg, route intravenous; details: read-out: Drug uptake; in short: as §3
[22] = Drug level in mouse blood at 50 mg/kg, iv after 30 mins by microbiological assay; format: ADME, organism-based; set-up: dose 50 mg/kg, route intravenous; details: read-out: Drug uptake; in short: as §3
[23] = Drug level in mouse blood at 50 mg/kg, iv after 2 hrs by microbiological assay; format: ADME, organism-based; set-up: dose 50 mg/kg, route intravenous; details: read-out: Drug uptake; in short: as §3
[24] = Drug level in mouse blood at 50 mg/kg, iv after 1 hr by microbiological assay; format: ADME, organism-based; set-up: dose 50 mg/kg, route intravenous; details: read-out: Drug uptake; in short: as §3
[25] = Drug level in mouse blood at 50 mg/kg, iv after 10 mins by microbiological assay; format: ADME, organism-based; set-up: dose 50 mg/kg, route intravenous; details: read-out: Drug uptake; in short: as §3

Compound: N[C@@H](C(=O)N[C@@H]1C(=O)N2C(C(=O)O)=C(Cc3cncc(C(=O)O)c3)CS[C@H]12)c1ccccc1
- MIC [1]: 12.5 µg/mL (≈ 26.7 µM)
- MIC [2]: 12.5 µg/mL (≈ 26.7 µM)
- concentration at 2 h [3]: 2000 ng/mL
- MIC [4]: 12.5 µg/mL (≈ 26.7 µM)
- concentration at 2 h [5]: 600 ng/mL
- concentration at 4 h [6]: < 400 ng/mL
- concentration at 10 min [7]: 550 ng/mL
- MIC [8]: 1.25 µg/mL (≈ 2.67 µM)
- concentration at 4 h [9]: < 400 ng/mL
- concentration at 1 h [10]: 12200 ng/mL
- concentration at 1 h [11]: 1500 ng/mL
- MIC [12]: 2.5 µg/mL (≈ 5.34 µM)
- concentration at 0.5 h [13]: 1700 ng/mL
- MIC [14]: 1.25 µg/mL (≈ 2.67 µM)
- concentration at 10 min [15]: 70400 ng/mL
- concentration at 20 min [16]: 54000 ng/mL
- concentration at 20 min [17]: 850 ng/mL
- MIC [18]: 1.25 µg/mL (≈ 2.67 µM)
- concentration at 0.5 h [19]: 35800 ng/mL

Compound: N[C@@H](C(=O)N[C@@H]1C(=O)N2C(C(=O)O)=C(CC3CCCCO3)CS[C@H]12)c1ccccc1 (stereo partly drawn)
- MIC [1]: 5 µg/mL (≈ 11.6 µM)
- MIC [2]: 25 µg/mL (≈ 57.9 µM)
- MIC [4]: > 50 µg/mL
- MIC [8]: > 50 µg/mL
- MIC [12]: 25 µg/mL (≈ 57.9 µM)
- MIC [14]: 10 µg/mL (≈ 23.2 µM)
- MIC [18]: 5 µg/mL (≈ 11.6 µM)

Compound: N[C@@H](C(=O)N[C@@H]1C(=O)N2C(C(=O)O)=C(Cc3ccccc3C(=O)O)CS[C@H]12)c1ccccc1
- MIC [1]: 12.5 µg/mL (≈ 26.7 µM)
- concentration at 4 h [20]: 18100 ng/mL
- MIC [2]: 12.5 µg/mL (≈ 26.7 µM)
- concentration at 2 h [3]: 40600 ng/mL
- concentration at 2 h [5]: 2800 ng/mL
- concentration at 4 h [6]: 31200 ng/mL
- concentration at 20 min [21]: 83600 ng/mL
- concentration at 10 min [7]: 1100 ng/mL
- concentration at 4 h [9]: 3200 ng/mL
- concentration at 1 h [10]: 49200 ng/mL
- concentration at 1 h [11]: 3200 ng/mL
- MIC [12]: 50 µg/mL (≈ 107 µM)
- concentration at 0.5 h [13]: 2400 ng/mL
- concentration at 10 min [15]: 63200 ng/mL
- concentration at 0.5 h [22]: 75400 ng/mL
- concentration at 2 h [23]: 29100 ng/mL
- concentration at 1 h [24]: 64400 ng/mL
- concentration at 20 min [16]: 66000 ng/mL
- concentration at 20 min [17]: 1400 ng/mL
- concentration at 10 min [25]: 102000 ng/mL
- concentration at 0.5 h [19]: 58000 ng/mL

Compound: N[C@@H](C(=O)N[C@@H]1C(=O)N2C(C(=O)O)=C(Cc3ccccn3)CS[C@H]12)c1ccccc1
- MIC [1]: 12.5 µg/mL (≈ 29.4 µM)
- MIC [2]: 25 µg/mL (≈ 58.9 µM)
- MIC [4]: 50 µg/mL (≈ 118 µM)
- MIC [8]: 50 µg/mL (≈ 118 µM)
- MIC [12]: 12.5 µg/mL (≈ 29.4 µM)
- MIC [14]: > 500 µg/mL
- MIC [18]: 1.25 µg/mL (≈ 2.94 µM)

Compound: COC(=O)CC1=C(C(=O)O)N2C(=O)[C@@H](NC(=O)[C@H](N)c3ccccc3)[C@H]2SC1
- MIC [1]: 16 µg/mL (≈ 39.5 µM)
- MIC [2]: 16 µg/mL (≈ 39.5 µM)
- MIC [4]: 31 µg/mL (≈ 76.5 µM)
- MIC [8]: 63 µg/mL (≈ 155 µM)
- MIC [12]: 8 µg/mL (≈ 19.7 µM)
- MIC [14]: 63 µg/mL (≈ 155 µM)
- MIC [18]: 0.5 µg/mL (≈ 1.23 µM)

Compound: CC(=O)OCC1=C(C(=O)O)N2C(=O)[C@@H](NC(=O)[C@H](N)c3ccccc3)[C@H]2SC1 [CEPHALOGLYCIN]
- MIC [1]: 2.5 µg/mL (≈ 6.17 µM)
- concentration at 4 h [20]: < 100 ng/mL
- MIC [2]: 2.5 µg/mL (≈ 6.17 µM)
- concentration at 2 h [3]: 200 ng/mL
- MIC [4]: 5 µg/mL (≈ 12.3 µM)
- concentration at 2 h [5]: 700 ng/mL
- concentration at 4 h [6]: < 100 ng/mL
- concentration at 20 min [21]: 40200 ng/mL
- concentration at 10 min [7]: 1700 ng/mL
- MIC [8]: 5 µg/mL (≈ 12.3 µM)
- concentration at 4 h [9]: 70 ng/mL
- concentration at 1 h [10]: 3100 ng/mL
- concentration at 1 h [11]: 600 ng/mL
- MIC [12]: 1.25 µg/mL (≈ 3.08 µM)
- concentration at 0.5 h [13]: 2000 ng/mL
- MIC [14]: 5 µg/mL (≈ 12.3 µM)
- concentration at 10 min [15]: 37100 ng/mL
- concentration at 0.5 h [22]: 11000 ng/mL
- concentration at 2 h [23]: < 100 ng/mL
- concentration at 1 h [24]: 1500 ng/mL
- concentration at 20 min [16]: 30200 ng/mL
- concentration at 20 min [17]: 2600 ng/mL
- MIC [18]: 1.25 µg/mL (≈ 3.08 µM)
- concentration at 10 min [25]: 62400 ng/mL
- concentration at 0.5 h [19]: 21700 ng/mL

Compound: O=C(Cc1cccs1)N[C@@H]1C(=O)N2C(C(=O)[O-])=C(C[n+]3ccccc3)CS[C@H]12 [CEPHALORIDINE]
- concentration at 4 h [20]: < 50 ng/mL
- concentration at 2 h [3]: 710 ng/mL
- concentration at 4 h [6]: < 200 ng/mL
- concentration at 20 min [21]: 23200 ng/mL
- concentration at 1 h [10]: 5600 ng/mL
- concentration at 10 min [15]: 32800 ng/mL
- concentration at 0.5 h [22]: 14300 ng/mL
- concentration at 2 h [23]: 320 ng/mL
- concentration at 1 h [24]: 2900 ng/mL
- concentration at 20 min [16]: 24400 ng/mL
- concentration at 10 min [25]: 48800 ng/mL
- concentration at 0.5 h [19]: 18500 ng/mL
